According to ChEMBL document CHEMBL5344428, “Discovery, Crystallographic Studies, and Mechanistic Investigations of Novel Phenylalanine Derivatives Bearing a Quinazolin-4-one Scaffold as Potent HIV Capsid Modulators” (J Med Chem, 2023):

Legend:
[1] = Selectivity ratio of EC50 for antiviral activity against HIV1 IIIB infected in human MT4 cells to EC50 for antiviral activity against HIV2 ROD infected in human MT4 cells; assay type: toxicity, cell-based
How it was run: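 Ratio is EC50 against HIV-1 IIIB divided by EC50 against HIV-2 ROD. Both EC50 values come from MTT-read protection of infected MT-4 cells.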

[2] = Selectivity index, ratio of CC50 for cytotoxicity against human MT4 cells to EC50 for antiviral activity against HIV2 ROD infected in human MT4 cells; assay type: toxicity, cell-based; conditions: read-out: Ratio CC50/EC50
How it was run: (§1)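 SI is CC50 divided by EC50. CC50 comes from MTT viability of uninfected MT-4 cells. EC50 comes from MTT-read protection of MT-4 cells infected with HIV-1 IIIB or HIV-2 ROD. Each value was run in at least triplicate.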

[3] = Selectivity index, ratio of CC50 for cytotoxicity against human MT4 cells to EC50 for antiviral activity against HIV1 IIIB infected in human MT4 cells; assay type: toxicity, cell-based; conditions: read-out: Ratio CC50/EC50; how it was run: as §1
[4] = Cytotoxicity against human MT4 cells assessed as reduction in cell viability incubated for 5 days by MTT assay; assay type: toxicity, cell-based; conditions: MT4 cells, time 5 day
How it was run: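 Uninfected MT-4 cells were exposed to compound, and viability was read by the MTT method. […] Each value was run in at least triplicate and averaged from at least three independent experiments.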

[5] = test system: Human immunodeficiency virus 1; assay: Antiviral activity against HIV1 IIIB infected in human MT4 cells assessed as reduction in virus induced cytopathic effect measured after 5 days by MTT assay; assay type: functional, organism-based; conditions: Human immunodeficiency virus 1, IIIB, MT4, 120 h
How it was run: (§2)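 MT-4 cells were infected with HIV-1 IIIB or HIV-2 ROD, and cell viability was read by MTT. […] Each value was run in at least triplicate and averaged from at least three independent experiments.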

[6] = test system: Human immunodeficiency virus 2; assay: Antiviral activity against HIV2 ROD infected in human MT4 cells assessed as reduction in virus induced cytopathic effect measured after 5 days by MTT assay; assay type: functional, organism-based; conditions: Human immunodeficiency virus 2, ROD, MT4, 120 h; how it was run: as §2

SMILES | Ratio EC50 [1] | selectivity ratio [2] | selectivity ratio [3] | CC50 at 120 h [4] | EC50 [5] | EC50 [6]
COc1ccc(N(C)C(=O)[C@H](Cc2ccccc2)NC(=O)CN2CCN(C(=O)Cc3c[nH]c4ccccc34)CC2=O)cc1 | 3.06 | 23 | 7.51 | 112 µM | 15 µM | 4.89 µM
COc1ccc(N(C)C(=O)[C@H](Cc2cc(F)cc(F)c2)NC(=O)CN(Cc2ccccc2)C(=O)Cc2c(C)[nH]c3ccccc23)cc1 | 0.42 | 4 | 10 | 28.6 µM | 2.77 µM | 6.52 µM
COc1ccc(-n2c(SCC(F)F)nnc2[C@H](Cc2ccccc2)NC(=O)Cc2c(C)[nH]c3ccccc23)cc1 | 0.35 | 3 | 10 | 24.4 µM | 2.54 µM | 7.33 µM
Nc1ccc(S(=O)(=O)N2CCN(CC(=O)N[C@@H](Cc3ccccc3)c3nc4ccccc4c(=O)n3-c3ccc(S(=O)(=O)N4CCOCC4)cc3)CC2)cc1 | 1.5 | > 1560 | > 1040 | > 159 µM | 0.15 µM | 0.1 µM
COc1ccc(-n2c([C@H](Cc3cc(F)cc(F)c3)NC(=O)CN3CCN(S(=O)(=O)c4ccc([N+](=O)[O-])cc4)CC3)nc3cc(Cl)ccc3c2=O)cc1 | 1.48 | > 403 | > 278 | > 163 µM | 0.59 µM | 0.4 µM
COC(=O)c1ccc(C(=O)Nc2ccn(CC(=O)N[C@@H](Cc3ccccc3)C(=O)N(C)c3ccc(OC)cc3)c(=O)c2)cc1 | 1.25 | 6.31 | 5.04 | 96.2 µM | 19.1 µM | 15.2 µM
COc1ccc(N(C)C(=O)[C@H](Cc2cc(F)cc(F)c2)NC(=O)CN2CCN(C(=O)c3ccc(NC(=O)C(F)(F)F)cc3)CC2=O)cc1 | 0.83 | 9.09 | 10.9 | 150 µM | 13.7 µM | 16.6 µM
C#CCSc1nnc([C@H](Cc2ccccc2)NC(=O)Cc2c(C)[nH]c3ccccc23)n1-c1ccc(OC)cc1 | 0.52 | 6 | 12 | 24.7 µM | 2.05 µM | 3.94 µM
COc1ccc(N(C)C(=O)[C@H](Cc2cc(F)cc(F)c2)NC(=O)CN(Cc2ccc(F)cc2)C(=O)Cn2nc(C(F)(F)F)c3ccccc32)cc1 | 0.2 | 8 | 42 | 108 µM | 2.53 µM | 12.9 µM
COc1ccc(N(C)C(=O)[C@H](Cc2cc(F)cc(F)c2)NC(=O)CN(Cc2ccc(F)cc2)C(=O)Cc2ccc(B(O)O)cc2)cc1 | 0.64 | 3 | 4 | 18.9 µM | 4.33 µM | 6.8 µM
COc1ccc(N(C)C(=O)[C@H](Cc2ccccc2)NC(=O)Cn2ccc(N)cc2=O)cc1 | 1.47 | 13.2 | 8.98 | 261 µM | 29.1 µM | 19.7 µM
COc1ccc(N(C)C(=O)[C@H](Cc2cc(F)cc(F)c2)NC(=O)CN2CCN(C(=O)Cc3c[nH]c4ccccc34)CC2=O)cc1 | 1.67 | 3.28 | 1.97 | 57.8 µM | 29.4 µM | 17.6 µM
COc1ccc(N(C)C(=O)[C@H](Cc2cc(F)cc(F)c2)NC(=O)CN(Cc2ccc(C#N)cc2)C(=O)Cc2c[nH]c3ccc(F)cc23)cc1 | 2.97 | 26 | 9 | 148 µM | 17.2 µM | 5.81 µM
COc1ccc(N(C)C(=O)[C@H](Cc2cc(F)cc(F)c2)NC(=O)CN(Cc2ccc(F)cc2)C(=O)Cc2c[nH]c3ccc(Br)cc23)cc1 | < 0.16 | < 1 | 6 | 17.8 µM | 2.93 µM | > 17.8 µM
COc1ccc(-n2c([C@H](Cc3ccccc3)NC(=O)CN3CCN(S(=O)(=O)c4ccc(N)cc4)CC3)nc3ccccc3c2=O)cc1 | 4.27 | > 1250 | > 291 | > 187 µM | 0.64 µM | 0.15 µM
COc1ccc(-n2c(S)nnc2[C@H](Cc2ccccc2)NC(=O)Cc2c(C)[nH]c3ccccc23)cc1 | 0.47 | 13 | 27 | 133 µM | 4.94 µM | 10.6 µM
COc1ccc(N(C)C(=O)[C@H](Cc2ccccc2)NC(=O)Cn2ccc(NC(=O)c3ccccc3)cc2=O)cc1 | 3.46 | 17.8 | 5.15 | 86.5 µM | 16.8 µM | 4.86 µM
COc1ccc(N(C)C(=O)[C@H](Cc2ccccc2)NC(=O)Cn2ccc(NC(=O)c3ccc(C#N)cc3)cc2=O)cc1 | 0.94 | 7.69 | 8.18 | 137 µM | 16.8 µM | 17.8 µM
COc1ccc(N(C)C(=O)[C@H](Cc2cc(F)cc(F)c2)NC(=O)CN(C(=O)Cc2ccc(B3OC(C)(C)C(C)(C)O3)cc2)C2CC2)cc1 | 0.53 | 9 | 17 | 89 µM | 5.18 µM | 9.71 µM
COc1ccc(N(C)C(=O)[C@H](Cc2ccccc2)NC(=O)Cn2ccc(NC(=O)c3ccc(C)cc3)cc2=O)cc1 | 1.25 | 2.85 | 2.28 | 58.3 µM | 25.6 µM | 20.5 µM
COc1ccc(-n2c(SCc3ccc(S(C)(=O)=O)cc3)nnc2[C@H](Cc2ccccc2)NC(=O)Cc2c(C)[nH]c3ccccc23)cc1 | 0.31 | 22 | 71 | 172 µM | 2.43 µM | 7.89 µM
COc1ccc(N(C)C(=O)[C@H](Cc2cc(F)cc(F)c2)NC(=O)CN2CCN(C(=O)c3ccc(NC(=O)C4CC4)cc3)CC2=O)cc1 | 0.95 | 5.87 | 6.17 | 88.6 µM | 14.4 µM | 15.1 µM
COc1ccc(-n2c([C@H](Cc3ccccc3)NC(=O)CN3CCN(S(=O)(=O)c4ccc(N)cc4)CC3)nc3cc(Cl)ccc3c2=O)cc1 | 6.1 | > 1740 | > 291 | > 178 µM | 0.61 µM | 0.1 µM
COc1ccc(N(C)C(=O)[C@H](Cc2ccccc2)NC(=O)CN2CCN(C(=O)Cc3c[nH]c4ccc(OC)cc34)CC2=O)cc1 | 0.86 | 6.15 | 7.15 | 104 µM | 14.6 µM | 16.9 µM
COc1ccc(N(C)C(=O)[C@H](Cc2ccccc2)NC(=O)CN2CCN(C(=O)Cc3c[nH]c4ccc(F)cc34)CC2=O)cc1 | 4.83 | 19.9 | 4.13 | 90.1 µM | 21.8 µM | 4.52 µM
